Screening results: PubChem BioAssay, several laboratories
CHOP UPR activ – activators of apoptotic arm of unfolded protein response (CHOP) | actives 0.34% (n = 330,000) | CHO-CHOP luciferase reporter, UPR activation, luminescence; percent of tunicamycin response over DMSO baseline | activation, % at 10 µM | AID 449763;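 active means at 10 µM dose, activation of 40% or more, normalized to positive control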;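 further: 100% = tunicamycin at 10 µg/mL and 0% = DMSO alone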
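System: CHO-CHOP luciferase reporter cell line; amount: 500 cells/well; buffer or medium: F12 medium containing 10% fetal bovine serum; incubation: 6 h compound exposure at 37 °C after overnight seeding; measured by: luciferase luminescence after 10 min with Steady-Glo reagent; evaluation: % reporter activation, DMSO baseline versus tunicamycin full activation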
CHOP inhibitor – blocks CHOP induction under ER stress; CHO-K1 CHOP-promoter luciferase, tunicamycin-induced, 15-18 h; inhibition, % at 10 µM; actives 3.8% (n = 220,000); AID 2732;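 active means compounds that reduced the stress-induced luciferase reporter signal by more than about 70% of percent inhibition, limit read from the data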;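 further: 0% = tunicamycin plus vehicle and 100% = wells without tunicamycin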
UPR XBP1 act – activators of adaptive arm of unfolded protein response (XBP1); CHO-XBP1 luciferase reporter, IRE1-XBP1 UPR activation, luminescence; percent of tunicamycin response, DMSO as zero; activation, % at 20 µM; actives 0.33% (n = 330,000); AID 463104;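 active means versus positive control, 20 µM dose yields 30% or more activation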;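 further: 100% = tunicamycin at 10 µg/mL and 0% = DMSO only wells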
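assay system = CHO-XBP1 luciferase reporter cells | amount = 1000 cells/well | buffer or medium = F12 plus 10% FBS | compound dosing = single point, 20 µM final compound, 1% DMSO | incubation = 16-18 h cell attachment at 37 °C, then 6 h compound exposure | detection = Steady-Glo luminescence read | controls = tunicamycin 10 µg/mL and vehicle-only wells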
aDG glyco act – alpha-DG glycosylation activation; Pro5-aDG cells, alpha-DG glycosylation AlphaScreen (IIH6); 0% Pro5, 100% B10-LARGE cell signal; activation, % at 10 µM; actives 0.22% (n = 360,000);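 active means activation of at least 8% versus controls, or a plate z-score of at least 8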;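 further: Pro5 are CHO cells carrying HIG-tagged alpha-DG that lacks glycosylation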
GRIN3A LBD mod – modulates the human NR3A ligand-binding domain. NR3A LBD differential scanning fluorimetry, Tm shift; 0% = protein alone, 100% = glycine-bound protein. Tm shift relative to glycine control, % at 25 µM. actives 2.5% (n = 340,000). AID 1259313;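 active means melting temperature shift of at least 10% of the positive control shift, at one fixed dose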
MPTP block – blocks calcium-induced mitochondrial swelling; isolated mouse mitochondria, Ca2+ swelling absorbance, 30 min; inhibition, % at 10 µM; actives 1.4% (n = 360,000);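 active means inhibition of 50% or more, scaled per plate between neutral and stimulator controls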;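 further: 0% = DMSO wells given calcium and 100% = 1 mM EGTA wells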
Active calls of the source: *; · = not tested or not shown. The list is not random: actives were taken first. Their share in the collection is about 5.6%.

SMILES | CHOP UPR activ | CHOP inhibitor | UPR XBP1 act | aDG glyco act | GRIN3A LBD mod | MPTP block
O=C(CSC1=NS(=O)(=O)c2cc(Cl)ccc2N1)NCc1ccc(F)cc1 | 0 | · | 2 | 0 | -2 | -2
CC(C)C(c1nnnn1Cc1ccccc1)N1CCc2ccccc2C1 (stereo not given) | -1 | 76* | -2 | 0 | 1 | -2
c1ccc(Cn2ccnc2C2OCCO2)cc1 | · | · | · | 0 | · | 0
COc1cccc(C(=O)COc2ccc3ccc(=O)oc3c2)c1 | 2 | -13 | 8 | 1 | 16* | 0
NS(=O)(=O)c1cccc(NC(=O)Cn2cc(C(F)(F)F)cc(Cl)c2=O)c1 | 1 | 4 | 0 | 0 | -1 | 1
Cc1noc(N)c1C1(O)C(=O)Nc2c(Cl)cc(Cl)cc21 (stereo not given) | 0 | 18 | 1 | 0 | -1 | -1
CCOC(=O)C1=C(NC(=S)NC(=O)c2ccccc2)c2ccccc2CC1C(C)C (stereo not given) | 0 | 89* | -2 | 0 | 4 | 1
COc1ccc(N/N=C(/C)c2cnnc(-c3ccccc3)n2)cc1 | 6 | 37 | 1 | 0 | 13* | -1
CC1CCc2cc(F)ccc2N1C(=O)c1cnc2sccn2c1=O (stereo not given) | 0 | 79* | -2 | 0 | -1 | -2
CCOC(=O)c1sc2ccccc2c1OC(=O)c1ccccc1 | 0 | 81* | 0 | 0 | 14* | -6
O=C(CSc1ncc(C(=O)O)n1-c1ccc(F)cc1)NCc1ccc2c(c1)OCO2 | 2 | 14 | -3 | 0 | -2 | -2
O=C(CSc1nnc(-c2ccncc2)o1)N1CCc2ccccc2C1 | -1 | -8 | -2 | 0 | -2 | -1
C=Cc1ccc(C2=CC(=O)C[C@H](c3ccc(OC)cc3)C2)cc1 | 0 | · | -2 | 0 | 4 | -1
C=CCn1c(SCC(=O)c2[nH]c(C)c(C(=O)OCC)c2C)nc2scc(-c3ccccc3)c2c1=O | 16 | 88* | 17 | 0 | -1 | -4
O=C(Nc1ccon1)Nc1cccc(Cl)c1Cl | 1 | · | -3 | 0 | 5 | 1
Cc1cc(C)c(OCCCCNCc2ccccc2)c(Cl)c1 | -2 | 75* | 2 | 2 | 0 | 5
NC(=O)c1ncn([C@@H]2O[C@H](CNCc3cnc(N4CCOCC4)nc3)[C@@H](O)[C@H]2O)n1 | · | · | · | 0 | 13* | 0
C=CCN1CC(=O)N2C(c3ccccc3)c3[nH]c4ccccc4c3C[C@H]2C1=O (stereo not given in full) | -1 | · | -3 | 0 | -2 | 0
CCN(CC)S(=O)(=O)c1cccc(C(=O)N[C@H](C(=O)Nc2nc3ccccc3s2)C(C)C)c1 | 10 | 35 | 1 | 0 | 2 | 5
CCCCN(CCCC)S(=O)(=O)c1ccc(NS(=O)(=O)c2ccc(NC(C)=O)cc2)cc1 | 1 | 93* | -1 | 0 | 13* | -1
CC1C(=O)CC(c2ccccc2)N(C)C1c1ccccc1 (stereo not given) | 0 | 79* | 1 | 2 | 2 | 0
CCc1cc2ccccc2nc1SCC(=O)Nc1cc(C)on1 | 2 | 61 | -1 | 0 | 1 | 1
Cc1cccc(NC(=O)c2ccc(NS(=O)(=O)c3cccc4cccnc34)cc2)c1 | · | · | · | 0 | 30* | 0
COc1ccc(C2CC(c3ccc(C(F)(F)F)cc3)=NN2c2ccc(S(N)(=O)=O)cc2)cc1 (stereo not given) | 5 | · | 3 | 3 | 107* | 2
CCCCCn1c(CN(C)Cc2ccccc2)nc2c1c(=O)n(C)c(=O)n2C | · | -17 | · | 2 | -3 | 0
SMILES | CHOP UPR activ | CHOP inhibitor | UPR XBP1 act | aDG glyco act | GRIN3A LBD mod | MPTP block
C=CCN1C(=O)C(Cc2ccc(C)cc2)S/C1=N/N=C/c1ccco1 (stereo not given) | 0 | 76* | 8 | 0 | 0 | 0
CC(C)CC(=O)NC(c1cccs1)c1ccc2cccnc2c1O (stereo not given) | 5 | 79* | 0 | -1 | -9 | 1
COC(=O)c1nccnc1N | · | · | · | 0 | 14* | 1
Cc1ccc(/C=N\NC(=O)c2ccc3c(c2)OCO3)o1 | 6 | · | 0 | 0 | -2 | 0
CCOc1ccc(NC(=O)c2ccc(N3CC4CC(C3)c3cccc(=O)n3C4)c(NC(=O)c3cccnc3)c2)cc1 (stereo not given) | 0 | · | -1 | 0 | -1 | 1
CC(CN1CCOCC1)OC(=O)c1cccc(Cl)c1 (stereo not given) | 0 | · | -5 | 0 | 2 | 0
COc1ccc(NC(=O)c2ccc(-c3ccc([N+](=O)[O-])cc3)o2)cc1OC | 0 | 25 | -2 | 0 | 14* | 3
CC(c1ccc(F)cc1)n1cc(C(=O)NCCN(C)C)nn1 (stereo not given) | 0 | 18 | 3 | 0 | -4 | -2
COc1ccc(CC(=O)N(CCC2=CCCCC2)c2c(N)n(Cc3ccccc3)c(=O)[nH]c2=O)cc1 | · | · | · | 1 | · | 1
COC(=O)c1sccc1N/N=C/c1cccc(OC)c1O | -3 | 83* | -7 | 0 | 3 | 1
CCCC1NC(=O)c2cccnc2-n2c1nc1cc(F)c(F)cc1c2=O (stereo not given) | · | · | · | 0 | · | -1
Cc1ccc(C(=O)c2nocc2C(=O)c2cccs2)cc1 | 1 | 9 | 2 | 0 | 16* | 2
COc1ccc(C2CC(c3ccccc3F)=NN2c2ccc(S(N)(=O)=O)cc2)cc1 (stereo not given) | 5 | · | 8 | 2 | 3 | 4
COc1ccc(/C=N/NC(=O)c2cccc(NC(=O)c3ccc(Cl)cc3)c2)c(OC)c1 | 0 | 44 | 2 | 0 | 11* | 4
O=C(Nc1ccc(N2CCOCC2)c(S(=O)(=O)Nc2ccccc2Cl)c1)c1ccccc1 | -3 | · | -3 | 0 | 1 | -2
Cc1ccccc1COc1cccn2c(N(C)C(=O)CCC3CCCC3)c(C)nc12 | · | · | · | 1 | · | 0
CC(C)(C)c1ccc(C(=O)N2CCC2(C)C(=O)NCc2ccc3c(c2)OCO3)cc1 (stereo not given) | · | · | · | 1 | · | 9
NC(=O)c1c(NC(=O)C2c3ccccc3Oc3ccccc32)sc2c1CCCCC2 | 2 | 74* | 0 | 0 | -4 | 2
CC(=O)Nc1ccc(Nc2ncnc3c2cnn3-c2ccc(C)cc2C)cc1 | -1 | 65 | -2 | 0 | -2 | -2
COc1ccccc1C(=O)Nc1sc2c(c1C(N)=O)CCCC2 | 8 | · | 25 | 0 | 35* | -2
CC(C)CC(=O)NC(=S)Nc1ccc(NC(=O)c2ccco2)cc1 | 0 | 12 | -1 | 0 | 19* | 1
